# Experiments:
# Format in all cases: functional
# [1] = test system: DU-145; assay: Growth inhibition of human DU-145 cells assessed as cell growth at 0.01 uM incubated for 48 hrs by sulforhodamine B assay relative to control; conditions: read-out: Activity
# In short: (§1)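 NCI Developmental Therapeutics Program NCI60 panel. Compounds that were active in the 10 µM one-dose screen went on to dose–response testing. Growth at each concentration is expressed relative to untreated control (100%). GI50 (concentration giving 50% of maximal inhibition of proliferation) and TGI (concentration giving total growth inhibition) were derived from the curves.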
# [2] = test system: U-251; assay: Growth inhibition of human U-251 cells incubated for 48 hrs by sulforhodamine B assay
# In short: (§2)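 NCI DTP 60-line human tumour panel. Dose-response curves were run only for ligands active in the initial 10 µM screen. GI50 (concentration giving 50% of maximal inhibition of proliferation) and TGI (concentration giving total growth inhibition) were derived from these curves.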
# [3] = test system: 786-0; assay: Growth inhibition of human 786-0 cells assessed as cell growth at 0.1 uM incubated for 48 hrs by sulforhodamine B assay relative to control; conditions: read-out: Activity; in short: as §1
# [4] = test system: BT-549; assay: Growth inhibition of human BT-549 cells assessed as cell growth at 0.01 uM incubated for 48 hrs by sulforhodamine B assay relative to control; conditions: read-out: Activity
# [5] = test system: SK-MEL-2; assay: Growth inhibition of human SK-MEL-2 cells assessed as cell growth at 100 uM incubated for 48 hrs by sulforhodamine B assay relative to control; conditions: read-out: Activity
# [6] = test system: RPMI-8226; assay: Growth inhibition of human RPMI-8226 cells assessed as cell growth at 0.1 uM incubated for 48 hrs by sulforhodamine B assay relative to control; conditions: read-out: Activity
# [7] = test system: TK-10; assay: Growth inhibition of human TK-10 cells assessed as cell growth at 1 uM incubated for 48 hrs by sulforhodamine B assay relative to control; conditions: read-out: Activity
# [8] = test system: SW-620; assay: Growth inhibition of human SW-620 cells assessed as cell growth at 0.1 uM incubated for 48 hrs by sulforhodamine B assay relative to control; conditions: read-out: Activity
# [9] = test system: SF-539; assay: Growth inhibition of human SF-539 cells incubated for 48 hrs by sulforhodamine B assay; conditions: for CC50: read-out: LC50 (the source's name); in short: as §2
# [10] = test system: SW-620; assay: Growth inhibition of human SW-620 cells assessed as cell growth at 0.01 uM incubated for 48 hrs by sulforhodamine B assay relative to control; conditions: read-out: Activity
# [11] = test system: SK-OV-3; assay: Growth inhibition of human SK-OV-3 cells assessed as cell growth at 0.01 uM incubated for 48 hrs by sulforhodamine B assay relative to control; conditions: read-out: Activity
# [12] = test system: HOP-62; assay: Growth inhibition of human HOP-62 cells assessed as cell growth at 0.01 uM incubated for 48 hrs by sulforhodamine B assay relative to control; conditions: read-out: Activity
# [13] = test system: NCI/ADR-RES; assay: Growth inhibition of human NCI/ADR-RES cells assessed as cell growth at 1 uM incubated for 48 hrs by sulforhodamine B assay relative to control; conditions: read-out: Activity
# [14] = test system: U-251; assay: Growth inhibition of human U-251 cells assessed as cell growth at 0.01 uM incubated for 48 hrs by sulforhodamine B assay relative to control; conditions: read-out: Activity
# [15] = test system: NCI-H226; assay: Growth inhibition of human NCI-H226 cells incubated for 48 hrs by sulforhodamine B assay; conditions: for CC50: read-out: LC50 (the source's name)
# In short: (§3)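 NCI60 panel at the NCI Developmental Therapeutics Program. Only compounds active in the 10 µM screen went to dose-response testing. GI50, the concentration giving 50% of maximal inhibition of proliferation, and TGI, the concentration giving total growth inhibition, were derived from the dose-response curves.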
# [16] = test system: IGROV-1; assay: Growth inhibition of human IGROV-1 cells assessed as cell growth at 100 uM incubated for 48 hrs by sulforhodamine B assay relative to control; conditions: read-out: Activity
# [17] = test system: UO-31; assay: Growth inhibition of human UO-31 cells incubated for 48 hrs by sulforhodamine B assay; conditions: for CC50: read-out: LC50 (the source's name); in short: as §2
# [18] = test system: COLO 205; assay: Growth inhibition of human COLO 205 cells assessed as cell growth at 0.01 uM incubated for 48 hrs by sulforhodamine B assay relative to control; conditions: read-out: Activity; in short: as §1
# [19] = test system: NCI/ADR-RES; assay: Growth inhibition of human NCI/ADR-RES cells assessed as cell growth at 0.01 uM incubated for 48 hrs by sulforhodamine B assay relative to control; conditions: read-out: Activity
# [20] = test system: NCI/ADR-RES; assay: Growth inhibition of human NCI/ADR-RES cells assessed as cell growth at 100 uM incubated for 48 hrs by sulforhodamine B assay relative to control; conditions: read-out: Activity
# [21] = test system: NCI-H226; assay: Growth inhibition of human NCI-H226 cells assessed as cell growth at 100 uM incubated for 48 hrs by sulforhodamine B assay relative to control; conditions: read-out: Activity
# [22] = test system: A549; assay: Growth inhibition of human A549/ATCC cells assessed as cell growth at 0.01 uM incubated for 48 hrs by sulforhodamine B assay relative to control; conditions: read-out: Activity; in short: as §1
# [23] = test system: MDA-MB-435; assay: Growth inhibition of human MDA-MB-435 cells assessed as cell growth at 100 uM incubated for 48 hrs by sulforhodamine B assay relative to control; conditions: read-out: Activity
# [24] = test system: NCI-H322M; assay: Growth inhibition of human NCI-H322M cells assessed as cell growth at 1 uM incubated for 48 hrs by sulforhodamine B assay relative to control; conditions: read-out: Activity
# [25] = test system: SN12C; assay: Growth inhibition of human SN12C cells assessed as cell growth at 100 uM incubated for 48 hrs by sulforhodamine B assay relative to control; conditions: read-out: Activity
# [26] = test system: NCI-H460; assay: Growth inhibition of human NCI-H460 cells assessed as cell growth at 1 uM incubated for 48 hrs by sulforhodamine B assay relative to control; conditions: read-out: Activity
# [27] = test system: SNB-75; assay: Growth inhibition of human SNB-75 cells incubated for 48 hrs by sulforhodamine B assay; in short: as §2
# [28] = test system: TK-10; assay: Growth inhibition of human TK-10 cells assessed as cell growth at 0.1 uM incubated for 48 hrs by sulforhodamine B assay relative to control; conditions: read-out: Activity
# [29] = test system: SF-295; assay: Growth inhibition of human SF-295 cells assessed as cell growth at 100 uM incubated for 48 hrs by sulforhodamine B assay relative to control; conditions: read-out: Activity
# [30] = test system: MDA-MB-231; assay: Growth inhibition of human MDA-MB-231 cells incubated for 48 hrs by sulforhodamine B assay; conditions: for CC50: read-out: LC50 (the source's name); in short: as §3
# [31] = test system: Hs-578T; assay: Growth inhibition of human Hs-578T cells incubated for 48 hrs by sulforhodamine B assay; conditions: for CC50: read-out: LC50 (the source's name); in short: as §3
# [32] = test system: LOX IMVI; assay: Growth inhibition of human LOX IMVI cells assessed as cell growth at 0.01 uM incubated for 48 hrs by sulforhodamine B assay relative to control; conditions: read-out: Activity
# [33] = test system: K562; assay: Growth inhibition of human K562 cells assessed as cell growth at 1 uM incubated for 48 hrs by sulforhodamine B assay relative to control; conditions: read-out: Activity
# [34] = test system: SK-MEL-28; assay: Growth inhibition of human SK-MEL-28 cells incubated for 48 hrs by sulforhodamine B assay; in short: as §2
structure (smiles),measurement,setting,value
Nc1c(C(=O)Nc2ccccc2)sc2nc3c(cc12)CN(Cc1ccccc1)CC3,growth at 0.01 µM,[1],106%
same,GI50,[2],13.9 µM
same,LC50 (concentration killing 50% of cells),[2],> 100 µM
same,TGI,[2],> 100 µM
same,growth at 0.1 µM,[3],90%
same,growth at 0.01 µM,[4],97%
same,growth at 100 µM,[5],4%
same,growth at 0.1 µM,[6],99%
same,growth at 1 µM,[7],100%
same,growth at 0.1 µM,[8],97%
same,GI50,[9],2.78 µM
same,TGI,[9],> 100 µM
same,CC50,[9],> 100 µM
same,growth at 0.01 µM,[10],98%
same,growth at 0.01 µM,[11],97%
same,growth at 0.01 µM,[12],89%
same,growth at 1 µM,[13],98%
same,growth at 0.01 µM,[14],98%
same,GI50,[15],4.91 µM
same,TGI,[15],> 100 µM
same,CC50,[15],> 100 µM
same,growth at 100 µM,[16],32%
same,GI50,[17],6.14 µM
same,TGI,[17],> 100 µM
same,CC50,[17],> 100 µM
same,growth at 0.01 µM,[18],100%
same,growth at 0.01 µM,[19],103%
same,growth at 100 µM,[20],29%
same,growth at 100 µM,[21],19%
same,growth at 0.01 µM,[22],98%
same,growth at 100 µM,[23],-6%
same,growth at 1 µM,[24],91%
same,growth at 100 µM,[25],47%
same,growth at 1 µM,[26],91%
same,GI50,[27],1.32 µM
same,TGI,[27],3.5 µM
same,growth at 0.1 µM,[28],96%
same,growth at 100 µM,[29],12%
same,GI50,[30],5.81 µM
same,TGI,[30],> 100 µM
same,CC50,[30],> 100 µM
same,GI50,[31],2.07 µM
same,TGI,[31],7.55 µM
same,CC50,[31],> 100 µM
same,growth at 0.01 µM,[32],94%
same,growth at 1 µM,[33],88%
same,GI50,[34],23.2 µM
same,LC50,[34],> 100 µM
same,TGI,[34],> 100 µM
CN1CCc2nc3sc(C(N)=O)c(N)c3c(-c3cccs3)c2C1,growth at 0.01 µM,[1],111%
same,GI50,[2],3.18 µM
same,LC50 (concentration killing 50% of cells),[2],> 100 µM
same,TGI,[2],> 100 µM
same,growth at 0.1 µM,[3],99%
same,growth at 0.01 µM,[4],114%
same,growth at 100 µM,[5],-45%
same,growth at 0.1 µM,[6],121%
same,growth at 1 µM,[7],103%
same,growth at 0.1 µM,[8],110%
same,GI50,[9],2.35 µM
same,TGI,[9],6.79 µM
same,CC50,[9],> 100 µM
same,growth at 0.01 µM,[10],105%
same,growth at 0.01 µM,[11],93%
same,growth at 0.01 µM,[12],101%
same,growth at 1 µM,[13],91%
same,growth at 0.01 µM,[14],99%
same,GI50,[15],3.16 µM
same,TGI,[15],> 100 µM
same,CC50,[15],> 100 µM
same,growth at 100 µM,[16],9%
same,GI50,[17],3.47 µM
same,TGI,[17],> 100 µM
same,CC50,[17],> 100 µM
same,growth at 0.01 µM,[18],105%
same,growth at 0.01 µM,[19],100%
same,growth at 100 µM,[21],14%
same,growth at 0.01 µM,[22],99%
same,growth at 100 µM,[23],3%
same,growth at 1 µM,[24],99%
same,growth at 100 µM,[25],6%
same,growth at 1 µM,[26],108%
same,GI50,[27],2.81 µM
same,LC50,[27],> 100 µM
same,TGI,[27],8.03 µM
same,growth at 0.1 µM,[28],99%
same,growth at 100 µM,[29],4%
same,GI50,[30],4.77 µM
same,TGI,[30],> 100 µM
same,CC50,[30],> 100 µM
same,GI50,[31],3.07 µM
same,TGI,[31],21.7 µM
same,CC50,[31],> 100 µM
same,growth at 0.01 µM,[32],97%
same,growth at 1 µM,[33],96%
same,GI50,[34],2.91 µM
same,LC50,[34],> 100 µM
same,TGI,[34],9.59 µM
CCc1cccc(C)c1NC(=O)c1sc2nc3c(cc2c1N)C(=O)CCC3,growth at 0.01 µM,[1],101%
same,GI50,[2],0.57 µM
same,LC50 (concentration killing 50% of cells),[2],> 100 µM
same,TGI,[2],> 100 µM
same,growth at 0.1 µM,[3],89%
same,growth at 0.1 µM,[6],102%
same,growth at 0.1 µM,[8],91%
same,GI50,[9],0.32 µM
same,CC50,[9],> 100 µM
same,growth at 0.01 µM,[10],97%
same,growth at 0.01 µM,[12],94%
same,growth at 1 µM,[13],33%
same,growth at 0.01 µM,[14],94%
same,GI50,[15],0.182 µM
same,TGI,[15],> 100 µM
same,CC50,[15],> 100 µM
same,growth at 100 µM,[16],8%
same,GI50,[17],0.0982 µM
same,TGI,[17],≥ 100 µM
same,CC50,[17],> 100 µM
same,growth at 0.01 µM,[18],96%
same,growth at 0.01 µM,[19],100%
same,growth at 100 µM,[20],1%
same,growth at 100 µM,[21],8%
same,growth at 0.01 µM,[22],96%
same,growth at 100 µM,[23],-13%
same,growth at 1 µM,[24],42%
same,growth at 100 µM,[25],-4%
same,growth at 1 µM,[26],9%
same,GI50,[27],0.212 µM
same,LC50,[27],> 100 µM
same,growth at 100 µM,[29],1%
same,GI50,[30],1.04 µM
same,TGI,[30],> 100 µM
same,CC50,[30],> 100 µM
same,TGI,[31],> 100 µM
same,CC50,[31],> 100 µM
same,growth at 0.01 µM,[32],95%
same,growth at 1 µM,[33],16%
same,GI50,[34],0.133 µM
same,LC50,[34],> 100 µM
same,TGI,[34],> 100 µM
